# Test results from paper PMC2835692 (Journal of cardiovascular pharmacology, 2009).
# Read-outs that look alike come from different tables or passages of the source.
# Key:
# [1] = molecular target: T1, recombinant human MMP-7 catalytic domain (Homo sapiens, UniProt P09237); test: Recombinant MMP fluorescent assay, MMP-7; format: biochemical
# T1 sequence (P09237 95-267): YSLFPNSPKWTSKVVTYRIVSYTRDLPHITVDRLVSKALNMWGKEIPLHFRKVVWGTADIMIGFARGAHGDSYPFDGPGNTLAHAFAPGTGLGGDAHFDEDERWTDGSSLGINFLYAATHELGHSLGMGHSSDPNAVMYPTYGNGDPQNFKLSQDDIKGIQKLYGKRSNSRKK
# Outline: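 Kit-based fluorogenic substrate assay. Test compound was dissolved in DMSO, with 0.005% final DMSO in buffer (50 mM HEPES, 10 mM CaCl2, 0.05% Brij-35, pH 7.5). Substrate was added to start the reaction. Fluorescence (ex 335/em 405 nm) was read every 60 s for 30 min, with 1 s shaking between reads. Rates came from linear kinetic regions; IC50 from activity versus log[inhibitor]. o-Phenanthroline confirmed MMP-dependent cleavage.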
# [2] = molecular target: recombinant human MMP-12 catalytic domain (Homo sapiens, UniProt P39900); test: Recombinant MMP fluorescent assay, MMP-12; format: biochemical
# [3] = tested on: isolated stunned rat hearts; test: Langendorff isolated perfused rat heart, stunning; settings: for Improvement in RPP versus controls: at 30-minute reperfusion; for Coronary flow rates versus controls: during reperfusion; for cTnI release versus controls: after ischemia
# [4] = molecular target: recombinant human MMP-9 catalytic domain (Homo sapiens, UniProt P14780); test: Recombinant MMP fluorescent assay, MMP-9; format: biochemical; settings: read-out: IC50 MMP-9; 1 hour preincubation at 37°C
# [5] = molecular target: recombinant human MMP-8 catalytic domain (Homo sapiens, UniProt P22894); test: Recombinant MMP fluorescent assay, MMP-8; format: biochemical; settings: read-out: IC50 MMP-8; 1 hour preincubation at 37°C
# [6] = tested on: cocultured neonatal rat cardiac fibroblasts/myocytes; test: MTT cell viability assay; format: cell-based; settings: 24 hours incubation
# [7] = molecular target: recombinant human MMP-3 catalytic domain (Homo sapiens, UniProt P08254); test: Recombinant MMP fluorescent assay, MMP-3; format: biochemical; settings: read-out: IC50 MMP-3; 1 hour preincubation at 37°C
# [8] = molecular target: recombinant human MMP-2 catalytic domain (Homo sapiens, UniProt P08253); test: Recombinant MMP fluorescent assay, MMP-2; format: biochemical; settings: read-out: IC50 MMP-2; 1 hour preincubation at 37°C
# [9] = molecular target: recombinant human MMP-13 catalytic domain (Homo sapiens, UniProt P45452); test: Recombinant MMP fluorescent assay, MMP-13; format: biochemical; settings: read-out: IC50 MMP-13; 1 hour preincubation at 37°C
# [10] = tested on: isolated infarcted rat hearts; test: Langendorff isolated perfused rat heart, infarction; settings: 5 μM
# [11] = molecular target: T2, recombinant human MMP-1 catalytic domain (Homo sapiens, UniProt P03956); test: Recombinant MMP fluorescent assay, MMP-1; format: biochemical; settings: read-out: IC50 MMP-1; 1 hour preincubation at 37°C
# T2 sequence (P03956 100-269 limits assumed): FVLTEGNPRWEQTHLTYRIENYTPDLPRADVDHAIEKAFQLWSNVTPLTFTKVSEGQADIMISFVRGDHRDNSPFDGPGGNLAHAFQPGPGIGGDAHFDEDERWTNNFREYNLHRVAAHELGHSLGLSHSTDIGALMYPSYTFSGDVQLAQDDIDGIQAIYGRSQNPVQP
# [12] = read-out: IC50 MMP-7, 1 hour preincubation at 37°C
# [13] = read-out: IC50 MMP-12, 1 hour preincubation at 37°C
# Chain of recombinant human MMP-12 catalytic domain (P39900 106-263 limits assumed): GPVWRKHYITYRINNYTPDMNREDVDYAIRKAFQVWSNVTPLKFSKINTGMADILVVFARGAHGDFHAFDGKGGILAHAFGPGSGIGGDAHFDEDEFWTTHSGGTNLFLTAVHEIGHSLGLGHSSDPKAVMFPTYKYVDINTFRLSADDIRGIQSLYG
# Chain of recombinant human MMP-8 catalytic domain (P22894 100-262 limits assumed): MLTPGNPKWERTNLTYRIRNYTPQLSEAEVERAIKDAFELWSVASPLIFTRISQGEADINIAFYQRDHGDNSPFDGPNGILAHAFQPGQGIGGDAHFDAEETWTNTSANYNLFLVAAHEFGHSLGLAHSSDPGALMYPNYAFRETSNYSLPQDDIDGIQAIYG
# Chain of recombinant human MMP-9 catalytic domain (P14780 107-444 limits assumed): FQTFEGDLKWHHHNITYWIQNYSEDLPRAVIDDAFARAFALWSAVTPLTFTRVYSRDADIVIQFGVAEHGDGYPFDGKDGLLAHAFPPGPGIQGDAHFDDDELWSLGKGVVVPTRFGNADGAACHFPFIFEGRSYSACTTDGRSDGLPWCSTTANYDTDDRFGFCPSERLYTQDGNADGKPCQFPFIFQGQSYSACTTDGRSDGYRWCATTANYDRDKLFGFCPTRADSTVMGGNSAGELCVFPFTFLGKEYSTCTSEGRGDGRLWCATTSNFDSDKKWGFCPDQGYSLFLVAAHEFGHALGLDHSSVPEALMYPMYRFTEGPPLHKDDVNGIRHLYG
# Chain of recombinant human MMP-2 catalytic domain (P08253 110-446 limits assumed): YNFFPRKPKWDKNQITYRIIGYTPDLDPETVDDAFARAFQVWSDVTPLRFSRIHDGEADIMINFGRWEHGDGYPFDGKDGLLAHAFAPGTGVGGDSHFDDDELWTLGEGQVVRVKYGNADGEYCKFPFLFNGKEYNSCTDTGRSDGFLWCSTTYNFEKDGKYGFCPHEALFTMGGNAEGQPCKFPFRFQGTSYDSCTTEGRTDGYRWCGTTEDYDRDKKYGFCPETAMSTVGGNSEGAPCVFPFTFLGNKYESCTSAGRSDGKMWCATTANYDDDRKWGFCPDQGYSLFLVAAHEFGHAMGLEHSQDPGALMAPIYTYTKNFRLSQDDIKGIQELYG
# Chain of recombinant human MMP-3 catalytic domain (P08254 100-272 limits assumed): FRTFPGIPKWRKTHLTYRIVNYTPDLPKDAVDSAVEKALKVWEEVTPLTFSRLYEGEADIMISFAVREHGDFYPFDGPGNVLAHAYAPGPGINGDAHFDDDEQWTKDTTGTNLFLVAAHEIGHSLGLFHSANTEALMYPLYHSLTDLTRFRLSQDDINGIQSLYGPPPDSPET
structure (smiles),measurement,setting,value
COc1ccc(S(=O)(=O)N(Cc2cccnc2)[C@@H](C(=O)NO)C(C)C)cc1 [CGS27023A],IC50,"[1]; IC50 MMP-7, 1 hour preincubation at 37°C",500 nM
same,IC50,"[2]; IC50 MMP-12, 1 hour preincubation at 37°C",< 50 nM
same,IC50,"[2]; IC50 MMP-12, as stated in discussion text",≤ 50 nM
same,Improvement in RPP versus controls,"[3]; 5 μM, stunned hearts",~ 8%
same,Coronary flow rates versus controls,"[3]; 5 μM, stunned hearts",did not improve coronary flow rates
same,cTnI release versus controls,[3]; stunned hearts,no significant changes in cTnI release
"CC(C)[C@H](NS(=O)(=O)c1ccc(-c2ccc(Br)cc2)cc1)C(=O)O [PD166793, reference compound]",IC50,[1]; [12],3000 nM
same,IC50,[2]; [13],< 50 nM
same,IC50,[4],3000 nM
same,IC50,[5],< 50 nM
same,Improvement in RPP versus controls,"[3]; 5 μM, stunned hearts",~ 8%
same,Coronary flow rates versus controls,"[3]; 5 μM, stunned hearts",did not improve coronary flow rates
same,cTnI release versus controls,[3]; stunned hearts,no significant changes in cTnI release
same,Concentration with loss of cell viability,[6],greater than 10 μM
"O=C(NCc1ccc(-c2ccccc2)cc1)c1cccc(=O)n1O [1,2-HOPO-2]",IC50,[7],560 nM
same,IC50,[8],920 nM
same,IC50,[1]; [12],> 50000 nM
same,IC50,[2]; [13],18 nM
same,IC50,[9],4100 nM
same,Reduction of collagen degradation versus controls,"[10]; 30-minute global ischemia (infarction), opalation",~ 60%
same,Collagen degradation (opalation),"[10]; 30-minute global ischemia (infarction), controls 1.53 ± 0.66",0.56 ± 0.29 AFU
same,Troponin I release,"[10]; 30-minute global ischemia, data not shown",significantly reduced troponin I release
same,Coronary flow rates versus controls,"[10]; conditions of infarction, data not shown",higher coronary flow rates versus controls
same,Improved recovery in RPP versus controls,"[10]; infarcted hearts, at 30-minute reperfusion",~ 17%
same,RPP in treated hearts,"[10]; infarcted hearts, at 30-minute reperfusion, controls 28%",45%
same,IC50,[4],27100 nM
same,IC50,[5],86 nM
same,Peak systolic pressure (PSP),"[3]; 5 μM, data not shown",significant rise in PSP
same,Reduction in myocardial edema versus controls,"[3]; 5 μM, stunned hearts",~ 10%
same,Collagen damage (opalation),"[3]; 5 μM, stunned hearts (20-minute GNFI), controls 1.49 ± 1.0",1.45 ± 0.89 AFU
same,Improvement in RPP versus controls,"[3]; 5 μM, stunned hearts",~ 23%
same,Coronary flow rates versus controls,"[3]; 5 μM, stunned hearts",higher coronary flow rates versus controls
same,Reduction in ventricular wet weight versus controls,"[3]; 5 μM, stunned hearts, end of reperfusion",~ 15%
same,Ventricular wet weight,"[3]; 5 μM, stunned hearts, end of reperfusion, controls 820 ± 72",700 ± 34 mg
same,Wet to dry weight ratio (edema),"[3]; 5 μM, stunned hearts, controls 5.4 ± 0.21",4.9 ± 0.02
same,Reduction of muscle damage,"[3]; abstract, troponin I",~ 25%
same,Improvement in coronary flow rates,"[3]; abstract, versus controls",~ 22%
same,cTnI release versus controls,[3]; stunned hearts,significant reductions in cTnI release versus controls
same,IC50,[11],> 50000 nM
same,Concentration without compromise of cell viability (lack of cytotoxicity),[6]; 0.01-1000 μM tested,< 10 µM
